Published values from different studies.
Compare with care: the assays were run in different laboratories. pEC50: −log10 of the molar value.
Cell line: HeLa
Observed: cell growth or viability

| SMILES | assay | conditions | quantity | value |
| --- | --- | --- | --- | --- |
| CC[C@H](CC[C@@H](C)[C@H]1CC[C@H]2[C@@H]3CC=C4C[C@@H](O)CC[C@]4(C)[C@H]3CC[C@]12C)C(C)C | MTT | 48 h | CC50 | > 100 µg/mL |
| Fc1ccc(Oc2ccc(Nc3ccc4ncc(OCC5CCNCC5)nc4c3)cc2)cc1 | XTT | 7 days | pEC50 | < 4.52 |
| CC(C)n1ncc2c(C(=O)NCC3(C)CNC3)cc(C3CC3)nc21 | neutral red | 0.33 µM | viability | 101% |
| c1cc(-c2cc3ncc(OCC4CCNCC4)nc3cc2-c2cccc(N3CCCCC3)c2)cc(N2CCCCC2)c1 | XTT | 7 days | pEC50 | 4.62 |
| Nc1nc2c(ncn2COCCO)c(=O)[nH]1 | MTT | 48 h | CC50 | 355 µM |
| CCn1c(=O)c(-c2cc[nH]n2)cc2c(C)nc(N)nc21 | MTT |  | CC50 | 13.6 µM |
| c1cc(N2CCCC2)ccc1-c1cc2ncc(OCC3CCNCC3)nc2cc1-c1ccc(N2CCCC2)cc1 | XTT | 7 days | pEC50 | < 4.52 |
| NC(=O)c1ncn([C@@H]2O[C@H](CO)[C@@H](O)[C@H]2O)n1 | MTT |  | CC50 | 115 µM |
| CCN(CC)CCCC(C)Nc1ccnc2cc(Cl)ccc12 (stereo not drawn) | MTT | 48 h | CC50 | > 100 µg/mL |
